How the values were obtained:
Complement factor D [1] = target: T1, Complement factor D (Homo sapiens, UniProt P00746); assay: Competitive inhibition of human complement factor D preincubated for 1 hr followed by addition of Z-Lys-thiobenzyl ester as substrate measured over 50 mins at 1 min interval
Procedure, shortened: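 Enzyme was factor D purified from normal human serum. Substrate Z-Lys-thiobenzyl ester (Z-Lys-Sbzl), read by absorbance. IC50 is the average of at least two independent triplicate experiments.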

Complement factor D [2] = target: T1, Complement factor D; assay: Binding affinity to recombinant human C-terminal 6His-tagged/biotinylated complement factor D (26 to 253 residues) expressed in Sf9 insect cells by biolayer interferometry method
Procedure, shortened: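 Biotinylated recombinant human factor D expressed in Sf9 insect cells; direct binding read by bio-layer interferometry. Kd taken from the mean of two independent experiments, with standard deviations.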

Complement factor D [3] = target: T1, Complement factor D; assay: Binding affinity to recombinant human C-terminal 6His-tagged/biotinylated complement factor D (26 to 253 residues) expressed in Sf9 insect cells assessed as association constant measured after 300 to 900 secs by biolayer interferometry method
Complement factor D [4] = target: T1, Complement factor D; assay: Binding affinity to recombinant human C-terminal 6His-tagged/biotinylated complement factor D (26 to 253 residues) expressed in Sf9 insect cells assessed as dissociation constant measured after 300 to 1800 secs by biolayer interferometry method
Complement factor D [5] = target: T1, Complement factor D; assay: Inhibition of recombinant human C-terminal 6His-tagged complement factor D (26 to 253 residues) expressed in Sf9 insect cells preincubated for 1 hr followed by addition of Z-Lys-thiobenzyl ester as substrate measured over 50 mins at 1 min interval
Procedure, shortened: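 Enzyme was recombinant human factor D expressed in Sf9 insect cells. Substrate Z-Lys-thiobenzyl ester, read by absorbance. OD was converted to product concentration with an extinction coefficient of 13260 M-1cm-1 and a 0.29 cm path correction.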

Complement factor D [6] = target: T1, Complement factor D; assay: Binding affinity to complement factor D (unknown origin)

T1 sequence (P00746 whole entry): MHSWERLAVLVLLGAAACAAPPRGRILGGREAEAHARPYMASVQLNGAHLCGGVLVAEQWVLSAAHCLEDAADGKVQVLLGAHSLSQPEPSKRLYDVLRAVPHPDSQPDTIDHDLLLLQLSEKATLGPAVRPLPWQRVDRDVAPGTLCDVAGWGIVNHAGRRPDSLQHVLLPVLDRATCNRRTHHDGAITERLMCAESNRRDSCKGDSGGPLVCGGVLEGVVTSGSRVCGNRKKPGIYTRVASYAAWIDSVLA

SMILES	IC50 (Complement factor D [1])	Kd (Complement factor D [2])	K (Complement factor D [3])	K (Complement factor D [4])	IC50 (Complement factor D [5])	IC50 (Complement factor D [6])
O=C(Nc1cccc(Br)n1)[C@@H]1C[C@H]2C[C@H]2N1C(=O)Cn1ncc2ccccc21	–	–	15800 M⁻¹ s⁻¹	0.189 s⁻¹	–	–
O=c1[nH]c2ccccc2c(=O)o1	–	–	–	–	–	2900 nM
N=C(N)c1cc2ccc(OC(=O)c3cccs3)cc2s1	–	–	–	–	–	98 nM

Now from value to compound, other results behind:

IC50 (Complement factor D [1])	Kd (Complement factor D [2])	K (Complement factor D [3])	K (Complement factor D [4])	IC50 (Complement factor D [5])	SMILES	IC50 (Complement factor D [6])
31.9 nM	17 nM	212000 M⁻¹ s⁻¹	0.00361 s⁻¹	–	NC(=O)c1nn(CC(=O)N2[C@@H]3C[C@@H]3C[C@H]2C(=O)Nc2cccc(Br)n2)c2ncccc12	–
27.3 nM	18.9 nM	173000 M⁻¹ s⁻¹	0.00327 s⁻¹	19 nM	NC(=O)c1nn(CC(=O)N2CCS[C@H]2C(=O)Nc2cccc(Br)n2)c2ncccc12	–
–	–	132000 M⁻¹ s⁻¹	0.292 s⁻¹	–	O=C(Nc1cccc(Br)n1)[C@@H]1SCCN1C(=O)Cn1ncc2ccccc21	–

From ChEMBL document CHEMBL3864180, “Buried Hydrogen Bond Interactions Contribute to the High Potency of Complement Factor D Inhibitors” (ACS Med Chem Lett, 2016)
